Experimental data published in ChEMBL document CHEMBL1629494, “New amino acid esters of salicylanilides active against MDR-TB and other microbes” (Eur J Med Chem, 2010).
Values after ≈ are worked out from the molar mass of the structure shown.

Legend:
Format in all cases: functional
Lichtheimia corymbifera [1] = test: Antifungal activity against Absidia corymbifera 272 after 24 hrs by broth microdilution method; settings: Lichtheimia corymbifera, 272, 24 h
Staphylococcus aureus [2] = test: Antibacterial activity against methicillin-resistant Staphylococcus aureus H5996/08 after 24 hrs by broth microdilution method; settings: H5996/08, 24 h
How it was run: (§1)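 Broth microdilution following […], with twofold compound dilutions in Mueller-Hinton bouillon. Incubated 24 and 48 h at 35 °C in the dark in a humid atmosphere. MIC (IC80) was taken as ≥80% growth reduction versus control, read visually and photometrically.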

Klebsiella pneumoniae [3] = test: Antibacterial activity against Klebsiella pneumoniae D11750/08 after 48 hrs by broth microdilution method; settings: D11750/08, 48 h; how it was run: as §1
Nakaseomyces glabratus [4] = test: Antifungal activity against Candida glabrata 20/I after 24 hrs by broth microdilution method
[5] = tested on: Staphylococcus epidermidis; test: Antibacterial activity against Staphylococcus epidermidis H6966/08 after 48 hrs by broth microdilution method; settings: H6966/08, 48 h; how it was run: as §1
[6] = tested on: Mycobacterium tuberculosis; test: Antimycobacterial activity against Mycobacterium tuberculosis H37Rv 331/88 after 21 days by micromethod; settings: H37Rv 331/88, 504 h
How it was run: (§2)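 Micromethod in Sula semisynthetic medium, with compounds added as DMSO solutions at 1000, 500, 250, 125, 62, 32, 16, 8, 4, 2, 1, 0.5, 0.25. Inoculum dilutions: H37Rv 10^-3; M. avium 330/88 10^-5; M. kansasii 235/80 10^-4; M. kansasii 6509/96 10^-5. Incubated at 37 °C, read at 14 and 21 days, and at 7 days for M. kansasii. MIC was the lowest concentration inhibiting growth.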

Mycobacterium kansasii [7] = test: Antimycobacterial activity against Mycobacterium kansasii
Lichtheimia corymbifera [8] = test: Antifungal activity against Absidia corymbifera 272 after 48 hrs by broth microdilution method; settings: Lichtheimia corymbifera, 272, 48 h
Trichosporon beigelii [9] = test: Antifungal activity against Trichosporon beigelii 1188 after 48 hrs by broth microdilution method; settings: Trichosporon beigelii, 1188, 48 h
Mycobacterium avium [10] = test: Antimycobacterial activity against multidrug-resistant Mycobacterium avium 330/88 after 14 days by micromethod; settings: 330/88, 336 h; how it was run: as §2
Candida tropicalis [11] = test: Antifungal activity against Candida tropicalis 156 after 48 hrs by broth microdilution method; settings: Candida tropicalis, 156, 48 h
Mycobacterium kansasii [12] = test: Antimycobacterial activity against Mycobacterium kansasii 235/80 after 14 days by micromethod; settings: 235/80, 336 h; how it was run: as §2
Candida tropicalis [13] = test: Antifungal activity against Candida tropicalis 156 after 24 hrs by broth microdilution method; settings: Candida tropicalis, 156, 24 h
Aspergillus fumigatus [14] = test: Antifungal activity against Aspergillus fumigatus 231 after 48 hrs by broth microdilution method; settings: Aspergillus fumigatus, 231, 48 h
Mycobacterium avium [15] = test: Antimycobacterial activity against Mycobacterium avium
Mycobacterium avium [16] = test: Antimycobacterial activity against multidrug-resistant Mycobacterium avium 330/88 after 21 days by micromethod; settings: 330/88, 504 h; how it was run: as §2
Trichosporon beigelii [17] = test: Antifungal activity against Trichosporon beigelii 1188 after 24 hrs by broth microdilution method; settings: Trichosporon beigelii, 1188, 24 h
Nakaseomyces glabratus [18] = test: Antifungal activity against Candida glabrata 20/I after 48 hrs by broth microdilution method
Escherichia coli [19] = test: Antibacterial activity against Escherichia coli CCM 4517 after 48 hrs by broth microdilution method; settings: CCM 4517, 48 h; how it was run: as §1
Candida albicans [20] = test: Antifungal activity against Candida albicans ATCC 44859 after 48 hrs by broth microdilution method; settings: ATCC 44859, 48 h
Escherichia coli [21] = test: Antibacterial activity against Escherichia coli CCM 4517 after 24 hrs by broth microdilution method; settings: CCM 4517, 24 h; how it was run: as §1
Pichia kudriavzevii [22] = test: Antifungal activity against Candida krusei E28 after 48 hrs by broth microdilution method; settings: E28, 48 h
[23] = tested on: Trichophyton mentagrophytes; test: Antifungal activity against Trichophyton mentagrophytes after 48 hrs by broth microdilution method
Aspergillus fumigatus [24] = test: Antifungal activity against Aspergillus fumigatus 231 after 24 hrs by broth microdilution method; settings: Aspergillus fumigatus, 231, 24 h
Klebsiella pneumoniae [25] = test: Antibacterial activity against Klebsiella pneumoniae D11750/08 after 24 hrs by broth microdilution method; settings: D11750/08, 24 h; how it was run: as §1
Mycobacterium kansasii [26] = test: Antimycobacterial activity against Mycobacterium kansasii 6509/96 after 21 days by micromethod; settings: 6509/96, 504 h; how it was run: as §2
Mycobacterium kansasii [27] = test: Antimycobacterial activity against Mycobacterium kansasii 6509/96 after 7 days by micromethod; settings: 6509/96, 168 h; how it was run: as §2
[28] = tested on: Staphylococcus epidermidis; test: Antibacterial activity against Staphylococcus epidermidis H6966/08 after 24 hrs by broth microdilution method; settings: H6966/08, 24 h; how it was run: as §1
Enterococcus sp. [29] = test: Antibacterial activity against Enterococcus sp. J14365/08 after 24 hrs by broth microdilution method; settings: J14365/08, 24 h; how it was run: as §1
Mycobacterium kansasii [30] = test: Antimycobacterial activity against Mycobacterium kansasii 235/80 after 21 days by micromethod; settings: 235/80, 504 h; how it was run: as §2
Enterococcus sp. [31] = test: Antibacterial activity against Enterococcus sp. J14365/08 after 48 hrs by broth microdilution method; settings: J14365/08, 48 h; how it was run: as §1
Staphylococcus aureus [32] = test: Antibacterial activity against Staphylococcus aureus CCM 4516/08 after 24 hrs by broth microdilution method; settings: CCM 4516/08, 24 h; how it was run: as §1
[33] = tested on: Mycobacterium tuberculosis; test: Antimycobacterial activity against Mycobacterium tuberculosis H37Rv 331/88 after 14 days by micromethod; settings: H37Rv 331/88, 336 h; how it was run: as §2
Staphylococcus aureus [34] = test: Antibacterial activity against methicillin-resistant Staphylococcus aureus H5996/08 after 48 hrs by broth microdilution method; settings: H5996/08, 48 h; how it was run: as §1
Staphylococcus aureus [35] = test: Antibacterial activity against Staphylococcus aureus CCM 4516/08 after 48 hrs by broth microdilution method; settings: CCM 4516/08, 48 h; how it was run: as §1
Mycobacterium kansasii [36] = test: Antimycobacterial activity against Mycobacterium kansasii 6509/96 after 14 days by micromethod; settings: 6509/96, 336 h; how it was run: as §2
Mycobacterium kansasii [37] = test: Antimycobacterial activity against Mycobacterium kansasii 235/80 after 7 days by micromethod; settings: 235/80, 168 h; how it was run: as §2
Pichia kudriavzevii [38] = test: Antifungal activity against Candida krusei E28 after 24 hrs by broth microdilution method; settings: E28, 24 h
[39] = tested on: Mycobacterium tuberculosis; test: Antimycobacterial activity against drug-sensitive Mycobacterium tuberculosis
Candida albicans [40] = test: Antifungal activity against Candida albicans ATCC 44859 after 24 hrs by broth microdilution method; settings: ATCC 44859, 24 h
[41] = tested on: Trichophyton mentagrophytes; test: Antifungal activity against Trichophyton mentagrophytes after 24 hrs by broth microdilution method

CC(=O)N[C@@H](Cc1ccccc1)C(=O)Oc1cc(Cl)ccc1C(=O)Nc1cccc(Cl)c1
MIC (Lichtheimia corymbifera [1]): 62.5 µM (≈ 29.5 µg/mL) | MIC (Staphylococcus aureus [2]): 125 µM (≈ 58.9 µg/mL) | MIC (Klebsiella pneumoniae [3]): > 125 µM | MIC (Nakaseomyces glabratus [4]): > 125 µM | MIC [5]: 125 µM (≈ 58.9 µg/mL) | MIC [6]: 4 µM (≈ 1.89 µg/mL) | MIC (Mycobacterium kansasii [7]): 1 µM (≈ 0.471 µg/mL) | MIC (Lichtheimia corymbifera [8]): > 125 µM | MIC (Trichosporon beigelii [9]): > 125 µM | MIC (Mycobacterium avium [10]): 4 µM (≈ 1.89 µg/mL) | MIC (Candida tropicalis [11]): > 125 µM | MIC (Mycobacterium kansasii [12]): 4 µM (≈ 1.89 µg/mL) | MIC (Candida tropicalis [13]): > 125 µM | MIC (Aspergillus fumigatus [14]): > 125 µM | MIC (Mycobacterium avium [15]): 1 µM (≈ 0.471 µg/mL) | MIC (Mycobacterium avium [16]): 8 µM (≈ 3.77 µg/mL) | MIC (Trichosporon beigelii [17]): 125 µM (≈ 58.9 µg/mL) | MIC (Nakaseomyces glabratus [18]): > 125 µM | MIC (Escherichia coli [19]): > 125 µM | MIC (Candida albicans [20]): > 125 µM | MIC (Escherichia coli [21]): > 125 µM | MIC (Pichia kudriavzevii [22]): > 125 µM | MIC [23]: > 125 µM | MIC (Aspergillus fumigatus [24]): > 125 µM | MIC (Klebsiella pneumoniae [25]): > 125 µM | MIC (Mycobacterium kansasii [26]): 8 µM (≈ 3.77 µg/mL) | MIC (Mycobacterium kansasii [27]): 2 µM (≈ 0.943 µg/mL) | MIC [28]: 62.5 µM (≈ 29.5 µg/mL) | MIC (Enterococcus sp. [29]): 125 µM (≈ 58.9 µg/mL) | MIC (Mycobacterium kansasii [30]): 8 µM (≈ 3.77 µg/mL) | MIC (Enterococcus sp. [31]): > 125 µM | MIC (Staphylococcus aureus [32]): 31.2 µM (≈ 14.7 µg/mL) | MIC [33]: 2 µM (≈ 0.943 µg/mL) | MIC (Staphylococcus aureus [34]): 125 µM (≈ 58.9 µg/mL) | MIC (Staphylococcus aureus [35]): 125 µM (≈ 58.9 µg/mL) | MIC (Mycobacterium kansasii [36]): 4 µM (≈ 1.89 µg/mL) | MIC (Mycobacterium kansasii [37]): 4 µM (≈ 1.89 µg/mL) | MIC (Pichia kudriavzevii [38]): > 125 µM | MIC [39]: 1 µM (≈ 0.471 µg/mL) | MIC (Candida albicans [40]): > 125 µM | MIC [41]: 62.5 µM (≈ 29.5 µg/mL)

CC(=O)N[C@@H](Cc1ccccc1)C(=O)Oc1cc(Cl)ccc1C(=O)Nc1ccc(Cl)cc1
MIC (Lichtheimia corymbifera [1]): 7.81 µM (≈ 3.68 µg/mL) | MIC (Staphylococcus aureus [2]): 1.95 µM (≈ 0.919 µg/mL) | MIC (Klebsiella pneumoniae [3]): 125 µM (≈ 58.9 µg/mL) | MIC (Nakaseomyces glabratus [4]): > 125 µM | MIC [5]: 31.2 µM (≈ 14.7 µg/mL) | MIC [6]: 4 µM (≈ 1.89 µg/mL) | MIC (Mycobacterium kansasii [7]): 1 µM (≈ 0.471 µg/mL) | MIC (Lichtheimia corymbifera [8]): 7.81 µM (≈ 3.68 µg/mL) | MIC (Trichosporon beigelii [9]): 62.5 µM (≈ 29.5 µg/mL) | MIC (Mycobacterium avium [10]): 8 µM (≈ 3.77 µg/mL) | MIC (Candida tropicalis [11]): > 125 µM | MIC (Mycobacterium kansasii [12]): 4 µM (≈ 1.89 µg/mL) | MIC (Candida tropicalis [13]): > 125 µM | MIC (Aspergillus fumigatus [14]): > 125 µM | MIC (Mycobacterium avium [15]): 1 µM (≈ 0.471 µg/mL) | MIC (Mycobacterium avium [16]): 16 µM (≈ 7.54 µg/mL) | MIC (Trichosporon beigelii [17]): 15.6 µM (≈ 7.36 µg/mL) | MIC (Nakaseomyces glabratus [18]): > 125 µM | MIC (Escherichia coli [19]): > 125 µM | MIC (Candida albicans [20]): > 125 µM | MIC (Escherichia coli [21]): 31.2 µM (≈ 14.7 µg/mL) | MIC (Pichia kudriavzevii [22]): > 125 µM | MIC [23]: 31.2 µM (≈ 14.7 µg/mL) | MIC (Aspergillus fumigatus [24]): > 125 µM | MIC (Klebsiella pneumoniae [25]): 62.5 µM (≈ 29.5 µg/mL) | MIC (Mycobacterium kansasii [26]): 16 µM (≈ 7.54 µg/mL) | MIC (Mycobacterium kansasii [27]): 4 µM (≈ 1.89 µg/mL) | MIC [28]: 1.95 µM (≈ 0.919 µg/mL) | MIC (Enterococcus sp. [29]): 3.9 µM (≈ 1.84 µg/mL) | MIC (Mycobacterium kansasii [30]): 4 µM (≈ 1.89 µg/mL) | MIC (Enterococcus sp. [31]): > 125 µM | MIC (Staphylococcus aureus [32]): 1.95 µM (≈ 0.919 µg/mL) | MIC [33]: 4 µM (≈ 1.89 µg/mL) | MIC (Staphylococcus aureus [34]): 31.2 µM (≈ 14.7 µg/mL) | MIC (Staphylococcus aureus [35]): 15.6 µM (≈ 7.36 µg/mL) | MIC (Mycobacterium kansasii [36]): 8 µM (≈ 3.77 µg/mL) | MIC (Mycobacterium kansasii [37]): 4 µM (≈ 1.89 µg/mL) | MIC (Pichia kudriavzevii [38]): 31.2 µM (≈ 14.7 µg/mL) | MIC [39]: 1 µM (≈ 0.471 µg/mL) | MIC (Candida albicans [40]): 31.2 µM (≈ 14.7 µg/mL) | MIC [41]: 15.6 µM (≈ 7.36 µg/mL)
